Experimental data published in ChEMBL document CHEMBL3124772, “Design, synthesis, and evaluation of conformationally restricted acetanilides as potent and selective β3 adrenergic receptor agonists for the treatment of overactive bladder” (J Med Chem, 2014).

Key:
[1] = molecular target: Beta-1 adrenergic receptor (Homo sapiens, UniProt P08588); assay: Displacement of [125I]-cyanopindolol from recombinant human beta-1 adrenergic receptor expressed in CHO cell membranes after 1 hr by scintillation counting analysis
[2] = molecular target: T1, Beta-3 adrenergic receptor (Homo sapiens, UniProt P13945); assay: Agonist activity at human beta-3 adrenergic receptor expressed in CHO cells assessed as increase in intracellular cAMP accumulation at 10^-10 to 10^-5 M after 30 mins by time-resolved fluorescence assay relative to R-(-)isoproterenol; type: functional, cell-based
Procedure, shortened: (§1)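 CHO cells stably transfected with cloned β3-AR, harvested after 3 days subculture with enzyme-free dissociation, 6000 cells in HBSS with 5 mM HEPES, 0.1% BSA and 0.6 mM IBMX. Ligand at 10⁻¹⁰ to 10⁻⁵ M final, 30 min room temperature with labeled cAMP antibody; LANCE TR-FRET read after 1 h detection, cAMP from standard curve.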
Target sequence in this assay (P13945 whole entry, looked up): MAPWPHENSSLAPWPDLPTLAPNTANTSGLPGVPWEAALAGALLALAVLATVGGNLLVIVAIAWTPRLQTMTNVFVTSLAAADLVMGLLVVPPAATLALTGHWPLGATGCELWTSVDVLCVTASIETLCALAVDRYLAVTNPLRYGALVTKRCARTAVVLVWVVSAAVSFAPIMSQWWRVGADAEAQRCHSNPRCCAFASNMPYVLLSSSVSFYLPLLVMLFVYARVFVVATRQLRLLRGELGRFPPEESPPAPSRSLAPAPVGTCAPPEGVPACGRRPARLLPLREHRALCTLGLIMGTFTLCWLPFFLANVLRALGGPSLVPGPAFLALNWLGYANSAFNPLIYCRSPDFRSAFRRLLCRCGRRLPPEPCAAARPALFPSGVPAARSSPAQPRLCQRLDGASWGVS

[3] = Oral bioavailability in Sprague-Dawley rat at 2 mg/kg; type: ADME, organism-based; conditions: in vivo
[4] = Plasma clearance in Sprague-Dawley rat at 1 mg/kg, iv and 2 mg/kg, po; type: ADME, organism-based
[5] = Apparent permeability in MDCK2 cells; type: ADME, cell-based, Canis lupus familiaris, MDCK-II; conditions: dog, MDCK
[6] = Half life in Sprague-Dawley rat at 1 mg/kg, iv and 2 mg/kg, po; type: ADME, organism-based; conditions: in vivo
[7] = molecular target: T1, Beta-3 adrenergic receptor; assay: Agonist activity at human beta-3 adrenergic receptor expressed in CHO cells assessed as increase in intracellular cAMP accumulation after 30 mins by time-resolved fluorescence assay; type: functional, cell-based; procedure, shortened: as §1
Target sequence in this assay (P13945 whole entry): as the sequence (P13945 whole entry, looked up) above

[8] = (§2) Fraction unbound in Sprague-Dawley rat plasma at 1 mg/kg, iv and 2 mg/kg, po; type: ADME, organism-based; conditions: Sprague-Dawley, plasma
[9] = Intrinsic clearance in rat liver microsomes; type: ADME; conditions: read-out: CLH
[10] = molecular target: Beta-2 adrenergic receptor (Homo sapiens, UniProt P07550); assay: Displacement of [125I]-cyanopindolol from recombinant human beta-2 adrenergic receptor expressed in CHO cell membranes after 1 hr by scintillation counting analysis
[11] = system: Plasma; assay: as §2; type: ADME, organism-based; conditions: in vivo, BLD = below limit of detection
[12] = molecular target: Cytochrome P450 3A4 (Homo sapiens, UniProt P08684); assay: Inhibition of CYP3A4 in human liver microsomes assessed as testosterone 6beta-hydroxylation; type: ADME
[13] = molecular target: Sodium channel protein type 5 subunit alpha (Homo sapiens, UniProt Q14524); assay: Inhibition of human NaV1.5
[14] = molecular target: Voltage-dependent L-type calcium channel subunit alpha-1C (Homo sapiens, UniProt Q13936); assay: Displacement of [3H]-diltiazem from human CaV1.2
[15] = molecular target: Sodium-dependent serotonin transporter (Homo sapiens, UniProt P31645); assay: Inhibition of human SERT expressed in HEK293 cells incubated for 30 mins prior to fluorescent substrate addition measured after 30 mins by fluorescent dye uptake assay; type: cell-based
Procedure, shortened: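 HEK293 stably expressing human SERT, 20000 cells/well plated overnight at 37 °C, then in HBSS with 20 mM HEPES and 0.1% BSA. Compound added from 100× DMSO stock, 30 min at 37 °C, then fluorescent transporter substrate for 30 more min. Fluorescence read at 440/520 nm, normalized to DMSO (0%) and 10 μM fluoxetine (100%), four-parameter fit for IC50.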

[16] = molecular target: Cytochrome P450 2C9 (Homo sapiens, UniProt P11712); assay: Inhibition of CYP2C9 in human liver microsomes assessed as diclofenac alpha'-hydroxylation; type: ADME
[17] = molecular target: Cytochrome P450 2D6 (Homo sapiens, UniProt P10635); assay: Inhibition of CYP2D6 in human liver microsomes assessed as dextromethorphan O-demethylation; type: ADME
[18] = molecular target: Voltage-gated inwardly rectifying potassium channel KCNH2 (Homo sapiens, UniProt Q12809); assay: Inhibition of human ERG
[19] = organism: Homo sapiens; assay: Selectivity ratio of IC50 for human SERT to EC50 for human beta-3 adrenergic receptor
[20] = molecular target: Beta-3 adrenergic receptor (Canis lupus familiaris) (UniProt O02662); assay: Agonist activity at dog beta-3 adrenergic receptor expressed in CHO cells assessed as increase in intracellular cAMP accumulation at 10^-10 to 10^-5 M after 30 mins by time-resolved fluorescence assay relative to R-(-)isoproterenol; type: functional, cell-based; procedure, shortened: as §1
[21] = molecular target: Beta-3 adrenergic receptor (Macaca mulatta, UniProt Q28524); assay: Agonist activity at rhesus monkey beta-3 adrenergic receptor expressed in CHO cells assessed as increase in intracellular cAMP accumulation after 30 mins by time-resolved fluorescence assay; type: functional, cell-based; procedure, shortened: as §1
[22] = molecular target: Beta-3 adrenergic receptor (Canis lupus familiaris, UniProt O02662); assay: Agonist activity at dog beta-3 adrenergic receptor expressed in CHO cells assessed as increase in intracellular cAMP accumulation after 30 mins by time-resolved fluorescence assay; type: functional, cell-based; procedure, shortened: as §1
[23] = molecular target: Beta-3 adrenergic receptor (Macaca mulatta) (UniProt Q28524); assay: Agonist activity at rhesus monkey beta-3 adrenergic receptor expressed in CHO cells assessed as increase in intracellular cAMP accumulation at 10^-10 to 10^-5 M after 30 mins by time-resolved fluorescence assay relative to R-(-)isoproterenol; type: functional, cell-based; procedure, shortened: as §1
[24] = molecular target: Beta-3 adrenergic receptor (Rattus norvegicus, UniProt P26255); assay: Agonist activity at rat beta-3 adrenergic receptor expressed in CHO cells assessed as increase in intracellular cAMP accumulation after 30 mins by time-resolved fluorescence assay; type: functional, cell-based; procedure, shortened: as §1
[25] = molecular target: Beta-3 adrenergic receptor (Rattus norvegicus) (UniProt P26255); assay: Agonist activity at rat beta-3 adrenergic receptor expressed in CHO cells assessed as increase in intracellular cAMP accumulation at 10^-10 to 10^-5 M after 30 mins by time-resolved fluorescence assay relative to R-(-)isoproterenol; type: functional, cell-based; procedure, shortened: as §1

Sequence of Voltage-dependent L-type calcium channel subunit alpha-1C (Q13936 whole entry): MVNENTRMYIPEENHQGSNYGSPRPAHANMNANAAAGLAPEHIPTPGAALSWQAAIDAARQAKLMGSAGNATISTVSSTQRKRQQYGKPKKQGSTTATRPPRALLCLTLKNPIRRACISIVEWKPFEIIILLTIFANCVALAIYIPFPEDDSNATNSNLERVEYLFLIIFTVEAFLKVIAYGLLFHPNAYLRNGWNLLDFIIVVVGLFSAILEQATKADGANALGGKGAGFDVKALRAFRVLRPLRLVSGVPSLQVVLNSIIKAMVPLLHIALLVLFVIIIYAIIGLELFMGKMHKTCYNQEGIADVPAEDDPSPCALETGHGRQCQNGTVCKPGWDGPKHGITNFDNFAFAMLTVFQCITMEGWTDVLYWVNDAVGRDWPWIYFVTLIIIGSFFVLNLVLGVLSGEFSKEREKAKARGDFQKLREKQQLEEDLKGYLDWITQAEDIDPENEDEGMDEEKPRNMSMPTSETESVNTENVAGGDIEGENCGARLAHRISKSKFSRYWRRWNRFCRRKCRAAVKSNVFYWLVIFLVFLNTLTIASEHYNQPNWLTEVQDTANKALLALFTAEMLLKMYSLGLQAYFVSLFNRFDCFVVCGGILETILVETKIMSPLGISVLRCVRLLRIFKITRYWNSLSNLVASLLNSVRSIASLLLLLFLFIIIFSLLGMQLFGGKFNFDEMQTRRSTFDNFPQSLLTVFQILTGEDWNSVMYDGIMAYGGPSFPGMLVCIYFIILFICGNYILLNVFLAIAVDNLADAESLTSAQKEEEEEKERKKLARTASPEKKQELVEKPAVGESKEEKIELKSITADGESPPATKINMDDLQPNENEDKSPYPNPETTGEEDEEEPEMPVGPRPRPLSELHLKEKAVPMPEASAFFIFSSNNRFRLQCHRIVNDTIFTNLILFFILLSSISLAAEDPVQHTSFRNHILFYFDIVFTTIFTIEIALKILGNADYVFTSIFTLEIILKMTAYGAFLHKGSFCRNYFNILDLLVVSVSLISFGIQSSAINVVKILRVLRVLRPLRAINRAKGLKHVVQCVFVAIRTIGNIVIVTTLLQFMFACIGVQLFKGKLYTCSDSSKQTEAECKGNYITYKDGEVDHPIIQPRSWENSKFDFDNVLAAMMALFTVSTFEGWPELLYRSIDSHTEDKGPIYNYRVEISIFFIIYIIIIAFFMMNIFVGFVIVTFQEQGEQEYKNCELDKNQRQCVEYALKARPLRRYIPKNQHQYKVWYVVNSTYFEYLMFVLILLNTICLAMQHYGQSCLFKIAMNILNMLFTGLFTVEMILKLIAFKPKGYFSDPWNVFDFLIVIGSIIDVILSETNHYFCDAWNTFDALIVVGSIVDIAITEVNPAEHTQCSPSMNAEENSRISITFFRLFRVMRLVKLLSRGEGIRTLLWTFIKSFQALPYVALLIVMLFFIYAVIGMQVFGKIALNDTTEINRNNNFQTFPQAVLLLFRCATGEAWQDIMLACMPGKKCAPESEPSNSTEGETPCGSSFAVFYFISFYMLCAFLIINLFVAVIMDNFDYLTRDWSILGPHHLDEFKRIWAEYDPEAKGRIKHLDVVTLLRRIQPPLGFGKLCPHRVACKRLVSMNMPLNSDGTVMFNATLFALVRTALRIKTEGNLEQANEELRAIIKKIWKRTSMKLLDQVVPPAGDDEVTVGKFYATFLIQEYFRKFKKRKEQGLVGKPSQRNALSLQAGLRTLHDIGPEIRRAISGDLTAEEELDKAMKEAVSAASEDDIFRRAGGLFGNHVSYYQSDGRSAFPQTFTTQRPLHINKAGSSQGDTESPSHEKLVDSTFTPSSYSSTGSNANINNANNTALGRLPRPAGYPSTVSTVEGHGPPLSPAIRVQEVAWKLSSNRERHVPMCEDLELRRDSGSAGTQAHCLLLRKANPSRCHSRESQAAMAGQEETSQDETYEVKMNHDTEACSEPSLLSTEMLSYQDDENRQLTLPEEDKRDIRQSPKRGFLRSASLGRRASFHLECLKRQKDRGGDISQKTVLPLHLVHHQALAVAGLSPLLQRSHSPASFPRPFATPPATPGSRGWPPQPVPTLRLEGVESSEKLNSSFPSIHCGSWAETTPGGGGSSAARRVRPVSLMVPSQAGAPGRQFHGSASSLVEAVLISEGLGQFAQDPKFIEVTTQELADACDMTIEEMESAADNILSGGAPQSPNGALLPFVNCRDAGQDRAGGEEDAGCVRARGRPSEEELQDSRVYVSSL
Sequence of Sodium-dependent serotonin transporter (P31645 whole entry): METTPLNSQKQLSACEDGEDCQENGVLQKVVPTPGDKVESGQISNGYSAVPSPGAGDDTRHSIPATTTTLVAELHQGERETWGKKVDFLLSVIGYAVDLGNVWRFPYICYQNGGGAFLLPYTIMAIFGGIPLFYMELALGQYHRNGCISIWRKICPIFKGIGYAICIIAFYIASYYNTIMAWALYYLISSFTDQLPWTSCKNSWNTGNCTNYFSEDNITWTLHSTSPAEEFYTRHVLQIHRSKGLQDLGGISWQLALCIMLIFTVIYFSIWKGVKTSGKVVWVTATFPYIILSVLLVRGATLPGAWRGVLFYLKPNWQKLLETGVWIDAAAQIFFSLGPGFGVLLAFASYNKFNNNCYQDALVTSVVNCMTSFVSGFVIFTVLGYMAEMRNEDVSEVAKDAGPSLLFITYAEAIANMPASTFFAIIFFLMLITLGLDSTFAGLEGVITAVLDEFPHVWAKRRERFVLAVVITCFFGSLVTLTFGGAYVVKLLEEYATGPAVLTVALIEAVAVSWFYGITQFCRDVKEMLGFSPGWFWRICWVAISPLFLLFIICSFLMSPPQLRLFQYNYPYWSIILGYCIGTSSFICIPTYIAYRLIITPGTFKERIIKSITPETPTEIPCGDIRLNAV
Sequence of Voltage-gated inwardly rectifying potassium channel KCNH2 (Q12809 whole entry): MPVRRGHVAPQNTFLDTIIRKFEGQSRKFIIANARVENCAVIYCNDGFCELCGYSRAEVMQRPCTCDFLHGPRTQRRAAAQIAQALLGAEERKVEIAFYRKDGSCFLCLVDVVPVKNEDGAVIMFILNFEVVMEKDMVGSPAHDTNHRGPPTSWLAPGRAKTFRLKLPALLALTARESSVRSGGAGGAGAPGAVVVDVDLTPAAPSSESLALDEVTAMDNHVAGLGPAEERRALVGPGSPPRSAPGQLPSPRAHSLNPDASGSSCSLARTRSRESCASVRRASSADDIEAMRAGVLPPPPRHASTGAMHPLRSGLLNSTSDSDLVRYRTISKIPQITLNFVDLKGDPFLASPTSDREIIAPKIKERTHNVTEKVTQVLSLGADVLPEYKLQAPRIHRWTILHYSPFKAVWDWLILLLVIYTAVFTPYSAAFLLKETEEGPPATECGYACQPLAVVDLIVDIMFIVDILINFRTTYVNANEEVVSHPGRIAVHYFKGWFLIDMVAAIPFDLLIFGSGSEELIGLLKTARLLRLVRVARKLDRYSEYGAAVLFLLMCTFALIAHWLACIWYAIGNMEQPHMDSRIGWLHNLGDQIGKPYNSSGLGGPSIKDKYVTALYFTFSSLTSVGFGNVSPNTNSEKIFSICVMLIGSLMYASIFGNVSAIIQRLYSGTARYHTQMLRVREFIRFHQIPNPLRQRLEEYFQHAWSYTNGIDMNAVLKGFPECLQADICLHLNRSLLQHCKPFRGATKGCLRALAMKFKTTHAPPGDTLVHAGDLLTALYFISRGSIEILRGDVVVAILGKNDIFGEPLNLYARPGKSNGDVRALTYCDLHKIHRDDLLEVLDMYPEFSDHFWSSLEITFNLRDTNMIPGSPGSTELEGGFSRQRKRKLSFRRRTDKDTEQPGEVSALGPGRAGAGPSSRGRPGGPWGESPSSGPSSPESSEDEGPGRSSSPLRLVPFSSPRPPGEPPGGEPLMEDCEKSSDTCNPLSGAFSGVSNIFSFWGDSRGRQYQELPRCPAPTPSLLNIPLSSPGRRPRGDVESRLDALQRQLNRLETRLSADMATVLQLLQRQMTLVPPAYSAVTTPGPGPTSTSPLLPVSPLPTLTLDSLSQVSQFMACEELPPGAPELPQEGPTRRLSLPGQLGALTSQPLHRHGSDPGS
Sequence of Cytochrome P450 2C9 (P11712 whole entry): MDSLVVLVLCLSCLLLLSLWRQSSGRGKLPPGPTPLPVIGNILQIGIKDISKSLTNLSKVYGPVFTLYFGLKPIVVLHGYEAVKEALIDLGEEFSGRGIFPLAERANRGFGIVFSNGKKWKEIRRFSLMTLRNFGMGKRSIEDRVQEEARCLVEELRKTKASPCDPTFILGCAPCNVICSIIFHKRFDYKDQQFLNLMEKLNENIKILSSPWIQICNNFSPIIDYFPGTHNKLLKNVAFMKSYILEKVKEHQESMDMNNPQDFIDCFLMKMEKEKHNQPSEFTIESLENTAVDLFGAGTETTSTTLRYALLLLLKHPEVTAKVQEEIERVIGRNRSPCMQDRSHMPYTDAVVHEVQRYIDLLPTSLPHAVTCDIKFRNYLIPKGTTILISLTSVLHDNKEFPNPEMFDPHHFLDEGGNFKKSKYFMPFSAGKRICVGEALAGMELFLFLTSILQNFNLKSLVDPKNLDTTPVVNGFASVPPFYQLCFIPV

IC50 [1] [µM] | Activity [2] [%] | clearance [4] [mL/min/kg] | half-life [6] [h] | EC50 [7] [nM] | IC50 [10] [µM] | SMILES | other results
> 20 | 96 | 87 | 1 | 0.48 | > 20 | Cc1nc2c(s1)CC[C@H]2C(=O)Nc1ccc(C[C@@H]2CC[C@H]([C@H](O)c3ccccc3)N2)cc1 | bioavailability [3]: 6%; Papp [5]: 26 ×10⁻⁶ cm/s; fraction unbound [8]: 0.05; CLint scaled [9]: 135 mL/min/kg
> 20 | 37 |  |  | 1.95 | > 20 | CCc1nc2c(s1)CC[C@H]2C(=O)Nc1ccc(C[C@@H]2CC[C@H]([C@H](O)c3ccccc3)N2)cc1 | 
> 20 | 85 |  |  | 0.83 | > 20 | CC[C@@H](C(=O)Nc1ccc(C[C@@H]2CC[C@H]([C@H](O)c3ccccc3)N2)cc1)c1csc(N)n1 | 
> 20 | 85 |  |  | 0.67 | > 20 | C[C@H](C(=O)Nc1ccc(C[C@@H]2CC[C@H]([C@H](O)c3ccccc3)N2)cc1)c1csc(N)n1 | 
> 20 | 66 |  |  | 0.88 | > 20 | CCC[C@@H](C(=O)Nc1ccc(C[C@@H]2CC[C@H]([C@H](O)c3ccccc3)N2)cc1)c1csc(N)n1 | 
> 20 | 101 | 32 | 4 | 0.37 | > 20 | Nc1nc2c(s1)CC[C@H]2C(=O)Nc1ccc(C[C@@H]2CC[C@H]([C@H](O)c3cccnc3)N2)cc1 | bioavailability [3]: 0%; Papp [5]: < 1 ×10⁻⁶ cm/s; Fu [11]: BLD; CLint scaled [9]: 57 mL/min/kg
> 20 | 92 | 11 | 8 |  | > 20 | Nc1nc(CC(=O)Nc2ccc(C[C@@H]3CCC([C@H](O)c4ccccc4)N3)cc2)cs1 (single isomer, unassigned) | IC50 [12]: > 100 µM; IC50 [13]: > 30 µM; IC50 [14]: 8.2 µM; Papp [5]: 5 ×10⁻⁶ cm/s; IC50 [15]: 1.61 µM; fraction unbound [8]: 0.06; IC50 [16]: > 100 µM; CLint scaled [9]: 38 mL/min/kg; IC50 [17]: 2.2 µM
4.33 | 76 |  |  | 186 | 2.51 | O=C(Nc1ccc(C[C@@H]2CC[C@H]([C@H](O)c3ccccc3)N2)cc1)[C@@H]1CCc2sc(-c3ccc(F)cc3)nc21 | 
> 20 | 103 | 185 | 3 | 0.21 | > 20 | Nc1nc2c(s1)CCC[C@H]2C(=O)Nc1ccc(C[C@@H]2CC[C@H]([C@H](O)c3ccccc3)N2)cc1 | bioavailability [3]: 0%; Papp [5]: 5 ×10⁻⁶ cm/s; fraction unbound [8]: 0.14; CLint scaled [9]: 63 mL/min/kg
> 20 | 72 |  |  | 0.13 | > 20 | Nc1nc2c(s1)CC[C@H]2C(=O)Nc1ccc(C[C@@H]2CC[C@H]([C@H](O)c3ccc(F)cc3)N2)cc1 | IC50 [18]: 5.6 µM
> 20 | 93 |  |  | 0.15 | 8.45 | Nc1nc2c(s1)CC[C@H]2C(=O)Nc1ccc(C[C@@H]2CC[C@H]([C@H](O)c3cccc(Cl)c3)N2)cc1 | 
> 20 | 101 | 80 | 1 | 0.64 | > 20 | O=C(Nc1ccc(C[C@@H]2CC[C@H]([C@H](O)c3ccccc3)N2)cc1)[C@@H]1CCc2scnc21 | bioavailability [3]: 12%; Papp [5]: 24 ×10⁻⁶ cm/s; fraction unbound [8]: 0.1; CLint scaled [9]: 68 mL/min/kg
13.3 | 15 |  |  | 8.78 | 2.47 | O=C(Nc1ccc(C[C@@H]2CC[C@H]([C@H](O)c3cccnc3)N2)cc1)[C@@H]1CCc2sc(-c3ccc(F)cc3)nc21 | 
> 20 | 43 |  |  | 12.4 | > 20 | O=C(Nc1ccc(C[C@@H]2CC[C@H]([C@H](O)c3cccnc3)N2)cc1)[C@@H]1CCc2sc(C3CC3)nc21 | 
> 20 | 49 |  |  | 13.6 | > 20 | CCc1nc2c(s1)CC[C@H]2C(=O)Nc1ccc(C[C@@H]2CC[C@H]([C@H](O)c3cccnc3)N2)cc1 | 
> 20 | 91 |  |  | 44.2 | > 20 | Nc1nc2c(s1)CC[C@@H]2C(=O)Nc1ccc(C[C@@H]2CC[C@H]([C@H](O)c3ccccc3)N2)cc1 | 
> 20 | 94 |  |  | 0.04 | > 20 | Nc1nc2c(s1)CC[C@H]2C(=O)Nc1ccc(C[C@@H]2CC[C@H]([C@H](O)c3cccc(F)c3)N2)cc1 | IC50 [18]: 4 µM
> 20 | 102 | 34 | 2 | 16.7 | > 20 | C[C@@H](C(=O)Nc1ccc(C[C@@H]2CC[C@H]([C@H](O)c3cccnc3)N2)cc1)n1cccn1 | bioavailability [3]: 29%
> 20 | 72 |  |  | 76.7 | > 20 | O=C(Cn1cccn1)Nc1ccc(C[C@@H]2CC[C@H]([C@H](O)c3cccnc3)N2)cc1 | 
> 20 | 84 |  |  | 0.18 | > 20 | C[C@@H](C(=O)Nc1ccc(C[C@@H]2CC[C@H]([C@H](O)c3ccccc3)N2)cc1)c1csc(N)n1 | 
> 20 | 85 |  |  | 1.6 | > 20 | CC(C)[C@@H](C(=O)Nc1ccc(C[C@@H]2CC[C@H]([C@H](O)c3ccccc3)N2)cc1)c1csc(N)n1 | 
> 20 | 89 | 25 | 1 | 1.15 | > 20 | Cc1nc2c(s1)CC[C@H]2C(=O)Nc1ccc(C[C@@H]2CC[C@H]([C@H](O)c3cccnc3)N2)cc1 | IC50 [12]: 41.8 µM; Ratio IC50/EC50 [19]: 77; IC50 [13]: > 30 µM; IC50 [14]: > 30 µM; bioavailability [3]: 46%; Papp [5]: 17 ×10⁻⁶ cm/s; IC50 [15]: 0.089 µM; fraction unbound [8]: 0.11; IC50 [16]: 67.2 µM; IC50 [18]: 12 µM; CLint scaled [9]: 62 mL/min/kg; IC50 [17]: > 100 µM
> 20 | 70 |  |  | 1.86 | > 20 | Nc1nc2c(s1)CCCC[C@H]2C(=O)Nc1ccc(C[C@@H]2CC[C@H]([C@H](O)c3ccccc3)N2)cc1 | 
> 20 | 91 | 50 | 4 | 0.15 | > 20 | Nc1nc2c(s1)CC[C@H]2C(=O)Nc1ccc(C[C@@H]2CC[C@H]([C@H](O)c3ccccc3)N2)cc1 | Activity [20]: 102%; IC50 [12]: 86 µM; EC50 [21]: 0.06 nM; EC50 [22]: 0.00019 µM; Activity [23]: 78%; IC50 [13]: 5.6 µM; IC50 [14]: > 30 µM; bioavailability [3]: 6%; Papp [5]: 5 ×10⁻⁶ cm/s; EC50 [24]: 0.0013 µM; IC50 [15]: 1.22 µM; fraction unbound [8]: 0.18; IC50 [16]: > 100 µM; IC50 [18]: 12.7 µM; CLint scaled [9]: 59 mL/min/kg; IC50 [17]: 18.3 µM; Activity [25]: 100%
